Values after ≈ are worked out from the molar mass of the structure shown.
Assays:
Staphylococcus aureus [1] = test: Antibacterial activity against methicillin-resistant Staphylococcus aureus USA300 at 5 ug after 18 to 20 hrs by CLSI disk diffusion assay; type: functional; settings: read-out: DIZ
Summary of the method: (§1)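 Disk diffusion on 4 mm Mueller-Hinton agar swabbed with about 10^8 CFU/mL suspension in PBS; 6 mm paper disk loaded with 5 µg compound in DMSO; 37 °C ambient air for 18–20 h; diameter of the complete inhibition zone measured in mm with callipers from the plate back; at least three independent experiments, mean with standard error; 6 mm means no inhibition.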

Staphylococcus aureus [2] = test: Bactericidal activity against methicillin-resistant Staphylococcus aureus USA300 preincubated for 20 hrs followed by agar plating and measured after 18 to 20 hrs; type: functional
Summary of the method: (§2)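 MBC taken from broth microdilution (final about 10^5 CFU/mL, Mueller-Hinton broth, 37 °C for 20 h). Clear wells (basal optical density) were spread on TSA plates and incubated at 37 °C for 18–20 h. The lowest concentration giving no colonies is reported. At least triplicate.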

Staphylococcus aureus [3] = test: Bactericidal activity against hospital-associated methicillin-resistant Staphylococcus aureus COL preincubated for 20 hrs followed by agar plating and measured after 18 to 20 hrs; type: functional; summary of the method: as §2
A549 = test: Cytotoxicity against human A549 cells after 24 to 48 hrs by fluorescence-based assay; type: cell-based
Summary of the method: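 A549 cells, ~10^4 per well in DMEM, given 2-fold serial dilutions of compound (DMSO stock diluted in DMEM). Incubated at 37 °C, 5% CO2. PrestoBlue added for 1 h, then fluorescence read at excitation 535 nm and emission 610 nm as a measure of viable cells.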

Staphylococcus aureus [4] = test: Bactericidal activity against methicillin-susceptible Staphylococcus aureus ATCC 29213 preincubated for 20 hrs followed by agar plating and measured after 18 to 20 hrs; type: functional
Summary of the method: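 Broth microdilution per CLSI guideline. Compounds diluted 2-fold in MHB from 100 mM DMSO stocks. Inoculum ~10^5 CFU/mL final, from overnight TSB culture diluted in PBS. Plates incubated at 37 °C. Wells without growth by optical density spread on TSA and incubated at 37 °C. MBC is the lowest concentration giving no colonies. At least triplicate.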

Staphylococcus aureus [5] = test: Antibacterial activity against methicillin-susceptible Staphylococcus aureus ATCC 25923 at 5 ug after 18 to 20 hrs by CLSI disk diffusion assay; type: functional; settings: read-out: DIZ
Summary of the method: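 Mueller-Hinton agar, 4 mm deep, swabbed with PBS-diluted overnight TSB culture (~10^8 CFU/mL). Paper disk (6 mm) loaded with compound in DMSO, incubated 37 °C in ambient air. Complete inhibition zone diameter read from plate back with callipers; 6 mm means no inhibition. At least three independent experiments, mean with standard error.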

Staphylococcus aureus [6] = test: Antibacterial activity against hospital-associated methicillin-resistant Staphylococcus aureus COL after 20 hrs by CLSI microdilution assay; type: functional
Staphylococcus aureus [7] = test: Antibacterial activity against methicillin-susceptible Staphylococcus aureus ATCC 29213 after 20 hrs by CLSI microdilution assay; type: functional; settings: ATCC 29213, 20 h
Staphylococcus aureus [8] = test: Antibacterial activity against hospital-associated methicillin-resistant Staphylococcus aureus COL at 5 ug after 18 to 20 hrs by CLSI disk diffusion assay; type: functional; settings: read-out: DIZ; summary of the method: as §1
Staphylococcus aureus [9] = test: Antibacterial activity against methicillin-resistant Staphylococcus aureus USA300 after 20 hrs by CLSI microdilution assay; type: functional; settings: USA300, 20 h
Staphylococcus aureus [10] = test: Potentiation of TMP-mediated antibacterial activity against hospital-associated methicillin-resistant Staphylococcus aureus COL assessed as TMP MIC after 20 hrs by CLSI microdilution assay (reference value: 5 microg/ml); type: functional
Staphylococcus aureus [11] = test: Potentiation of TMP-Cl-mediated antibacterial activity against hospital-associated methicillin-resistant Staphylococcus aureus COL assessed as TMP-Cl MIC after 20 hrs by CLSI microdilution assay (reference value: 5 microg/ml); type: functional
Staphylococcus aureus [12] = test: Synergistic antibacterial activity against hospital-associated methicillin-resistant Staphylococcus aureus COL in presence of TMP-Cl after 20 hrs by broth microdilution-based checkerboard titration assay; type: functional
Staphylococcus aureus [13] = test: Synergistic antibacterial activity against methicillin-resistant Staphylococcus aureus USA300 in presence of TMP-Cl after 20 hrs by broth microdilution-based checkerboard titration assay; type: functional
Staphylococcus aureus [14] = test: microbe, parasite or virus in culture; type: functional; settings: ATCC 29213, 20 h
Staphylococcus aureus [15] = test: Synergistic antibacterial activity against methicillin-susceptible Staphylococcus aureus ATCC 29213 in presence of TMP-Br after 20 hrs by broth microdilution-based checkerboard titration assay; type: functional
Staphylococcus aureus [16] = test: Potentiation of TMP-Br-mediated antibacterial activity against hospital-associated methicillin-resistant Staphylococcus aureus COL assessed as TMP-Br MIC after 20 hrs by CLSI microdilution assay (reference value: 5 microg/ml); type: functional
Staphylococcus aureus [17] = test: Synergistic antibacterial activity against methicillin-resistant Staphylococcus aureus USA300 in presence of TMP after 20 hrs by broth microdilution-based checkerboard titration assay; type: functional
Staphylococcus aureus [18] = test: microbe, parasite or virus in culture; type: functional; settings: USA300, 20 h
Staphylococcus aureus [19] = test: Synergistic antibacterial activity against hospital-associated methicillin-resistant Staphylococcus aureus COL in presence of TMP after 20 hrs by broth microdilution-based checkerboard titration assay; type: functional
Staphylococcus aureus [20] = test: Synergistic antibacterial activity against methicillin-resistant Staphylococcus aureus USA300 in presence of TMP-Br after 20 hrs by broth microdilution-based checkerboard titration assay; type: functional
Staphylococcus aureus [21] = test: Synergistic antibacterial activity against methicillin-susceptible Staphylococcus aureus ATCC 29213 in presence of TMP-Cl after 20 hrs by broth microdilution-based checkerboard titration assay; type: functional
Staphylococcus aureus [22] = test: microbe, parasite or virus in culture; type: functional; settings: USA300, 20 h; remark: listed apart in the source
Staphylococcus aureus [23] = test: Synergistic antibacterial activity against hospital-associated methicillin-resistant Staphylococcus aureus COL in presence of TMP-I after 20 hrs by broth microdilution-based checkerboard titration assay; type: functional
Staphylococcus aureus [24] = test: microbe, parasite or virus in culture; type: functional; settings: ATCC 29213, 20 h; remark: listed apart in the source
Staphylococcus aureus [25] = test: microbe, parasite or virus in culture; type: functional; settings: ATCC 29213, 20 h; remark: listed apart in the source
Staphylococcus aureus [26] = test: microbe, parasite or virus in culture; type: functional; settings: ATCC 29213, 20 h; remark: listed apart in the source
Staphylococcus aureus [27] = test: microbe, parasite or virus in culture; type: functional; settings: USA300, 20 h; remark: listed apart in the source
Staphylococcus aureus [28] = test: Synergistic antibacterial activity against hospital-associated methicillin-resistant Staphylococcus aureus COL in presence of TMP-Br after 20 hrs by broth microdilution-based checkerboard titration assay; type: functional
Staphylococcus aureus [29] = test: Synergistic antibacterial activity against methicillin-susceptible Staphylococcus aureus ATCC 29213 in presence of TMP-I after 20 hrs by broth microdilution-based checkerboard titration assay; type: functional
Staphylococcus aureus [30] = test: Potentiation of TMP-Cl-mediated antibacterial activity against methicillin-resistant Staphylococcus aureus USA300 assessed as TMP-Cl MIC after 20 hrs by CLSI microdilution assay (reference value: 2.50 microg/ml); type: functional; settings: USA300, 20 h
Staphylococcus aureus [31] = test: Synergistic antibacterial activity against methicillin-resistant Staphylococcus aureus USA300 in presence of TMP-I after 20 hrs by broth microdilution-based checkerboard titration assay; type: functional
Staphylococcus aureus [32] = test: Synergistic antibacterial activity against methicillin-susceptible Staphylococcus aureus ATCC 29213 in presence of TMP after 20 hrs by broth microdilution-based checkerboard titration assay; type: functional
Staphylococcus aureus [33] = test: Potentiation of TMP-I-mediated antibacterial activity against hospital-associated methicillin-resistant Staphylococcus aureus COL assessed as TMP-I MIC after 20 hrs by CLSI microdilution assay (reference value: 2.50 microg/ml); type: functional
Staphylococcus aureus [34] = test: Potentiation of sulfamethoxazole-mediated antibacterial activity against methicillin-susceptible Staphylococcus aureus ATCC 29213 assessed as sulfamethoxazole MIC after 20 hrs by CLSI microdilution assay (reference value: 100 microg/ml); type: functional; settings: ATCC 29213, 20 h
Staphylococcus aureus [35] = test: Synergistic antibacterial activity against methicillin-resistant Staphylococcus aureus USA300 assessed as fractional inhibitory concentration index in presence of sulfamethoxazole after 18 hrs by broth microdilution-based checkerboard titration assay; type: functional
Staphylococcus aureus [36] = test: Synergistic antibacterial activity against hospital-associated methicillin-resistant Staphylococcus aureus COL in presence of sulfamethoxazole after 20 hrs by broth microdilution-based checkerboard titration assay; type: functional
Staphylococcus aureus [37] = test: Synergistic antibacterial activity against methicillin-susceptible Staphylococcus aureus ATCC 29213 in presence of sulfamethoxazole after 20 hrs by broth microdilution-based checkerboard titration assay; type: functional
Staphylococcus aureus [38] = test: Potentiation of sulfamethoxazole-mediated antibacterial activity against hospital-associated methicillin-resistant Staphylococcus aureus COL assessed as sulfamethoxazole MIC after 20 hrs by CLSI microdilution assay (reference value: 200 microg/ml); type: functional
Staphylococcus aureus [39] = test: Synergistic antibacterial activity against hospital-associated methicillin-resistant Staphylococcus aureus COL assessed as fractional inhibitory concentration index in presence of sulfamethoxazole after 18 hrs by broth microdilution-based checkerboard titration assay; type: functional
Staphylococcus aureus [40] = test: Synergistic antibacterial activity against methicillin-resistant Staphylococcus aureus USA300 in presence of sulfamethoxazole after 20 hrs by broth microdilution-based checkerboard titration assay; type: functional
Staphylococcus aureus [41] = test: Synergistic antibacterial activity against methicillin-susceptible Staphylococcus aureus ATCC 29213 assessed as fractional inhibitory concentration index in presence of sulfamethoxazole after 18 hrs by broth microdilution-based checkerboard titration assay; type: functional
Staphylococcus aureus [42] = test: Potentiation of sulfamethoxazole-mediated antibacterial activity against methicillin-resistant Staphylococcus aureus USA300 assessed as sulfamethoxazole MIC after 20 hrs by CLSI microdilution assay (reference value: 100 microg/ml); type: functional; settings: USA300, 20 h

COc1ccc(Cc2cnc(N)nc2N)cc1OC [DIAVERIDINE]
zone of inhibition at 5 µg/disc (Staphylococcus aureus [1]): 6 mm
MBC (Staphylococcus aureus [2]): 10 µg/mL (≈ 38.4 µM)
MBC (Staphylococcus aureus [3]): 20 µg/mL (≈ 76.8 µM)
IC50 (A549): > 1 mM
MBC (Staphylococcus aureus [4]): 5 µg/mL (≈ 19.2 µM)
zone of inhibition at 5 µg/disc (Staphylococcus aureus [5]): 8.81 mm
MIC (Staphylococcus aureus [6]): 10 µg/mL (≈ 38.4 µM)
MIC (Staphylococcus aureus [7]): 5 µg/mL (≈ 19.2 µM)
zone of inhibition at 5 µg/disc (Staphylococcus aureus [8]): 6 mm
MIC (Staphylococcus aureus [9]): 5 µg/mL (≈ 19.2 µM)

Cc1cc(NS(=O)(=O)c2ccc(N)cc2)no1 [SULFAMETHOXAZOLE]
MIC (Staphylococcus aureus [10]): 0.31 µg/mL
MIC (Staphylococcus aureus [11]): 0.31 µg/mL
FIC (Staphylococcus aureus [12]): 0.06
FIC (Staphylococcus aureus [13]): 0.06
MIC (Staphylococcus aureus [14]): 0.08 µg/mL (≈ 0.316 µM)
FIC (Staphylococcus aureus [15]): 0.06
MIC (Staphylococcus aureus [16]): 0.31 µg/mL
FIC (Staphylococcus aureus [17]): 0.06
MIC (Staphylococcus aureus [18]): 0.16 µg/mL (≈ 0.632 µM)
MIC (Staphylococcus aureus [6]): 200 µg/mL (≈ 790 µM)
FIC (Staphylococcus aureus [19]): 0.06
FIC (Staphylococcus aureus [20]): 0.12
MIC (Staphylococcus aureus [7]): 100 µg/mL (≈ 395 µM)
FIC (Staphylococcus aureus [21]): 0.06
MIC (Staphylococcus aureus [22]): 0.08 µg/mL (≈ 0.316 µM)
FIC (Staphylococcus aureus [23]): 0.06
MIC (Staphylococcus aureus [24]): 0.08 µg/mL (≈ 0.316 µM)
MIC (Staphylococcus aureus [25]): 0.08 µg/mL (≈ 0.316 µM)
MIC (Staphylococcus aureus [26]): 0.08 µg/mL (≈ 0.316 µM)
MIC (Staphylococcus aureus [27]): 0.08 µg/mL (≈ 0.316 µM)
FIC (Staphylococcus aureus [28]): 0.06
MIC (Staphylococcus aureus [9]): 100 µg/mL (≈ 395 µM)
FIC (Staphylococcus aureus [29]): 0.06
MIC (Staphylococcus aureus [30]): 0.16 µg/mL
FIC (Staphylococcus aureus [31]): 0.06
FIC (Staphylococcus aureus [32]): 0.06
MIC (Staphylococcus aureus [33]): 0.16 µg/mL

COc1cc(Cc2cnc(N)nc2N)cc(OC)c1OC [TRIMETHOPRIM]
MIC (Staphylococcus aureus [34]): 6.25 µg/mL
zone of inhibition at 5 µg/disc (Staphylococcus aureus [1]): 22.8 mm
MBC (Staphylococcus aureus [2]): 2.5 µg/mL (≈ 8.61 µM)
MBC (Staphylococcus aureus [3]): 10 µg/mL (≈ 34.4 µM)
fractional inhibitory concentration index (FICI) (Staphylococcus aureus [35]): 0.12
MBC (Staphylococcus aureus [4]): 1.25 µg/mL (≈ 4.31 µM)
FIC (Staphylococcus aureus [36]): 0.06
zone of inhibition at 5 µg/disc (Staphylococcus aureus [5]): 20.2 mm
MIC (Staphylococcus aureus [6]): 5 µg/mL (≈ 17.2 µM)
MIC (Staphylococcus aureus [7]): 1.25 µg/mL (≈ 4.31 µM)
FIC (Staphylococcus aureus [37]): 0.06
zone of inhibition at 5 µg/disc (Staphylococcus aureus [8]): 6 mm
MIC (Staphylococcus aureus [38]): 12.5 µg/mL
fractional inhibitory concentration index (FICI) (Staphylococcus aureus [39]): 0.12
FIC (Staphylococcus aureus [40]): 0.06
MIC (Staphylococcus aureus [9]): 1.25 µg/mL (≈ 4.31 µM)
fractional inhibitory concentration index (FICI) (Staphylococcus aureus [41]): 0.12
MIC (Staphylococcus aureus [42]): 6.25 µg/mL

Source: ChEMBL document CHEMBL4270522, “Halogenated trimethoprim derivatives as multidrug-resistant Staphylococcus aureus therapeutics” (Bioorg Med Chem, 2018)
